Source: ChEMBL document CHEMBL2029235, “Bio-inspired synthesis and biological evaluation of a colchicine-related compound library” (Bioorg Med Chem Lett, 2012)

Tests used:
HT-29 [1] = assay: Cytotoxicity against human HT-29 cells
HT-29 [2] = assay: Cytotoxicity against human HT-29 cells after 96 hrs by MTT assay; assay type: functional, cell-based; details: HT-29, 96 h
Summary of the method: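 HT-29 cells in RPMI-1640 with 10% newborn calf serum, 37 °C, 5% CO2. Seeded at 5 × 10^3 cells/well and grown 24 h, then given fresh medium with graded compound concentrations for 96 h. MTT (5 mg/mL stock) added for 1–2 h at 37 °C. Formazan dissolved in DMSO and read at 570 nm; viability taken as absorbance fraction of untreated wells. Run in triplicate, mean ± SD.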

COc1cc2c(c(OC)c1OC)-c1ccc(OC)c(=O)cc1[C@@H](NC(C)=O)CC2 [COLCHICINE]
IC50 (HT-29 [1]): 0.008 µM

COc1cc2c3c(c1O)-c1c(cc(OC)c(OC)c1OC)CC[C@@H]3N(C)CC2=O
IC50 (HT-29 [2]): 22.5 µM

COC1=C[C@@]23CCN(C(C)=O)[C@@H](CCc4cc(OC)c(OC)c(OC)c42)C3=CC1=O
IC50 (HT-29 [2]): 37.8 µM

COc1cc2c(cc1O)[C@@H]1CCc3cc(OC)c(OC)c(OC)c3[C@H]2CN1C(C)=O
IC50 (HT-29 [2]): > 50 µM

COc1cc2c(c(OC)c1OC)-c1c(OC(=O)OCC(Cl)(Cl)Cl)c(OC)cc3ccnc(c13)CC2
IC50 (HT-29 [2]): 0.229 µM

COC1=CC2(C=C(OC)C1=O)CC[C@H]1c3c(cc(OC)c(O)c32)CCN1C
IC50 (HT-29 [2]): > 50 µM

COc1cc2c(cc1O)[C@@H]1CCc3cc(OC)c(OC)c(OC)c3[C@H]2CN1S(C)(=O)=O
IC50 (HT-29 [2]): 11.6 µM

COC1=CC2=C3c4c(c(OC)cc5ccnc(c45)CC2)O[C@]3(OC)C1=O
IC50 (HT-29 [2]): 23.9 µM

COc1cc2c(c(OC)c1OC)-c1c(OS(=O)(=O)C(F)(F)F)c(OC)cc3ccnc(c13)CC2
IC50 (HT-29 [2]): 24.6 µM

COC(=O)Oc1c(OC)cc2ccnc3c2c1-c1c(cc(OC)c(OC)c1OC)CC3
IC50 (HT-29 [2]): 0.182 µM

COc1cc2c(c(OC)c1OC)[C@H]1CN(S(=O)(=O)c3ccc(C)cc3)[C@@H](CC2)C2=CC(=O)C(=O)C=C21
IC50 (HT-29 [2]): 6.6 µM

COc1cc2c(c(OC)c1OC)-c1c(OC(=O)Oc3ccccc3)c(OC)cc3ccnc(c13)CC2
IC50 (HT-29 [2]): 0.132 µM

COC1=C[C@@]23CCN(S(C)(=O)=O)[C@@H](CCc4cc(OC)c(OC)c(OC)c42)C3=CC1=O
IC50 (HT-29 [2]): > 50 µM

COc1cc2c(c(OC)c1OC)-c1c(OC(C)=O)c(OC)cc3ccnc(c13)CC2
IC50 (HT-29 [2]): 0.189 µM

COc1cc2c3c(c1O)-c1c(cc(OC)c(OC)c1OC)CC[C@@H]3N(S(C)(=O)=O)C(O)C2=O (some centres undefined)
IC50 (HT-29 [2]): > 50 µM

COc1cc2ccnc3c2c(c1O)-c1c(cc(OC)c(OC)c1OC)CC3
IC50 (HT-29 [2]): 0.179 µM

COc1cc2c(cc1OC(C)=O)[C@H]1CCc3cc(OC)c(OC)c(OC)c3[C@@H](C2)N1C
IC50 (HT-29 [2]): 43.5 µM

COc1cc2c3c(c1O)-c1c(cc(OC)c(OC)c1OC)CC[C@@H]3N(S(=O)(=O)C(F)(F)F)CC2=O
IC50 (HT-29 [2]): 1.16 µM

COc1cc2c(cc1OC)[C@H]1CCc3cc(OC)c(OC)c(OC)c3[C@@H](C2)N1C
IC50 (HT-29 [2]): > 50 µM

COc1cc2c(cc1O)[C@@H]1CCc3cc(OC)c(OC)c(OC)c3[C@H]2CN1C(=O)C(F)(F)F
IC50 (HT-29 [2]): 27.8 µM

COc1cc2c(c(OC)c1OC)-c1c(OC(=O)C3CCCCC3)c(OC)cc3ccnc(c13)CC2
IC50 (HT-29 [2]): 0.99 µM

COc1cc2c3c(c1O)-c1c(cc(OC)c(OC)c1OC)CC[C@@H]3N(C(=O)C(F)(F)F)C=C2
IC50 (HT-29 [2]): 0.684 µM

COc1cc2c3c(c1O)-c1c(cc(OC)c(OC)c1OC)CC[C@@H]3N(S(C)(=O)=O)CC2
IC50 (HT-29 [2]): 7.95 µM

COc1cc2c(c(OC)c1OC)-c1c(OC(=O)c3ccccc3)c(OC)cc3ccnc(c13)CC2
IC50 (HT-29 [2]): 2.56 µM

COc1cc2c3c(c1O)-c1c(cc(OC)c(OC)c1OC)CC[C@@H]3N(S(=O)(=O)C(F)(F)F)CC2
IC50 (HT-29 [2]): 10.4 µM

COC1=CC2(C=C(OC)C1=O)CC[C@H]1c3c(cc(OC)c(O)c32)CCN1C(C)=O
IC50 (HT-29 [2]): 45.9 µM

COC1=C[C@@]23CCN(S(=O)(=O)C(F)(F)F)[C@@H](CCc4cc(OC)c(OC)c(OC)c42)C3=CC1=O
IC50 (HT-29 [2]): 15.7 µM

COc1cc2c(c(OC)c1OC)-c1c(OS(C)(=O)=O)c(OC)cc3ccnc(c13)CC2
IC50 (HT-29 [2]): 24.4 µM

COc1cc2c(cc1O)[C@@H]1CCc3cc(OC)c(OC)c(OC)c3[C@H]2CN1S(=O)(=O)c1ccc(C)cc1
IC50 (HT-29 [2]): 10.8 µM

COC1=C[C@@]23CCN(C(=O)C(F)(F)F)[C@@H](CCc4cc(OC)c(OC)c(OC)c42)C3=CC1=O
IC50 (HT-29 [2]): > 50 µM

COc1cc2c(c(OC)c1OC)-c1c(OC(=S)n3ccnc3)c(OC)cc3ccnc(c13)CC2
IC50 (HT-29 [2]): 0.293 µM

COc1cc2c3c(c1O)-c1c(cc(OC)c(OC)c1OC)CC[C@@H]3N(C(C)=O)CC2
IC50 (HT-29 [2]): 13.3 µM

COC1=C[C@@]23CCN(S(=O)(=O)c4ccc(C)cc4)[C@@H](CCc4cc(OC)c(OC)c(OC)c42)C3=CC1=O
IC50 (HT-29 [2]): 42.7 µM

COc1cc2c(c(OC)c1OC)-c1c(OC(C)=O)c(OC)cc3c1[C@H](CC2)N(C(=O)C(F)(F)F)C=C3
IC50 (HT-29 [2]): 1.25 µM

COc1cc2c(cc1O)[C@H](CCc1cc(OC)c(OC)c(OC)c1)N(C(=O)C(F)(F)F)CC2
IC50 (HT-29 [2]): > 50 µM

COC1=CC2(C=C(OC)C1=O)CC[C@H]1c3c(cc(OC)c(O)c32)CCN1S(=O)(=O)C(F)(F)F
IC50 (HT-29 [2]): 46.5 µM

COc1cc2c(cc1OC(C)=O)[C@@H]1CCc3cc(OC)c(OC)c(OC)c3[C@H]2CN1C(=O)C(F)(F)F
IC50 (HT-29 [2]): 40.8 µM

COc1cc2c(cc1O)[C@H]1CCc3cc(OC)c(OC)c(OC)c3[C@@H](C2)N1C
IC50 (HT-29 [2]): > 50 µM

COc1cc2c(c(OC)c1OC)-c1c(OS(=O)(=O)C(F)(F)F)c(OC)cc3c1C(=CC2)N(S(=O)(=O)C(F)(F)F)C=C3
IC50 (HT-29 [2]): 10.1 µM

COc1cc2c(c(OC)c1OC)-c1c(OC(=O)Oc3ccccc3)c(OC)cc3c1[C@H](CC2)N(C)CC3=O
IC50 (HT-29 [2]): 30.8 µM

COc1cc2c(c(OC)c1OC)-c1c(OC(C)=O)c(OC)cc3c1[C@H](CC2)N(C)CC3=O
IC50 (HT-29 [2]): 27.2 µM

COc1cc2c3c(c1O)-c1c(cc(OC)c(OC)c1OC)CC[C@@H]3N(C(=O)C(F)(F)F)CC2
IC50 (HT-29 [2]): 6.45 µM

COc1cc2c(cc1OC(C)=O)[C@H]1CCc3cc(OC)c(OC)c(OC)c3[C@@H](C2)N1Cc1ccccc1
IC50 (HT-29 [2]): 21.7 µM

COc1cc2c(cc1O)[C@H]1CCc3cc(OC)c(OC)c(OC)c3[C@@H](C2)N1Cc1ccccc1
IC50 (HT-29 [2]): 9.1 µM
